Laboratory results taken from ChEMBL document CHEMBL1153527, “Discovery of a novel series of quinolone and naphthyridine derivatives as potential topoisomerase I inhibitors by scaffold modification” (J Med Chem, 2009).

Legend:
U-937 = assay: Cytotoxicity against human U937 cells expressing p53 mutant after 48 hrs by SRB assay; assay type: functional, cell-based; conditions: U-937, 48 h
HT-29 = assay: Cytotoxicity against human HT-29 cells expressing p53 mutant after 48 hrs by SRB assay; assay type: functional, cell-based; conditions: HT-29, 48 h
Outline: (§1)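 Cell lines came from CCRC, Taiwan. Cells were seeded at about 5 × 10^3 per well and left overnight. They were then given serum-free medium containing 0-10 μM compound (0.08-10 μM serial dilutions) for 48 h at 37 °C. Cells were fixed with TCA (10% final), stained with SRB (0.4% final), and the dye was dissolved in 10 mM Tris with A515 read. IC50 was taken from a fitted log concentration-response curve.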

[1] = Cytotoxicity against estrogen receptor-negative human […] cells expressing p53 mutant after 48 hrs by SRB assay; assay type: functional, cell-based; outline: as §1
KB = assay: Cytotoxicity against human KB cells after 48 hrs by MTT assay; assay type: functional, cell-based
K562 = assay: Cytotoxicity against p53-deficient human K562 cells after 48 hrs by SRB assay; assay type: functional, cell-based; conditions: K562, 48 h
PC-3 = assay: Cytotoxicity against p53-deficient human PC3 cells after 48 hrs by SRB assay; assay type: functional, cell-based; conditions: PC-3, 48 h; outline: as §1
MCF7 = assay: Cytotoxicity against estrogen receptor-positive human MCF7 cells expressing wild type p53 after 48 hrs by SRB assay; assay type: functional, cell-based; conditions: MCF7, 48 h; outline: as §1
Bel-7402 = assay: Cytotoxicity against human Bel7402 cells after 48 hrs by MTT assay; assay type: functional, cell-based; conditions: Bel-7402, 48 h
HeLa = assay: Cytotoxicity against p53-deficient human HeLa cells after 48 hrs by SRB assay; assay type: functional, cell-based; outline: as §1
HepG2 = assay: Cytotoxicity against human HepG2 cells expressing wild type p53 after 48 hrs by SRB assay; assay type: functional, cell-based; conditions: HepG2, 48 h; outline: as §1
A549 = assay: Cytotoxicity against human A549 cells expressing wild type p53 after 48 hrs by SRB assay; assay type: functional, cell-based; conditions: A549, 48 h; outline: as §1
AGS = assay: Cytotoxicity against human AGS cells expressing wild type p53 after 48 hrs by SRB assay; assay type: functional, cell-based; outline: as §1
[2] = Cytotoxicity against p53-deficient human Hep3B cells after 48 hrs by SRB assay; assay type: functional, cell-based, Hep 3B2; outline: as §1
A2780 = assay: Cytotoxicity against human A2780 cells after 48 hrs by MTT assay; assay type: functional, cell-based; conditions: A2780, 48 h
THP-1 = assay: Cytotoxicity against human THP1 cells expressing p53 mutant after 48 hrs by SRB assay; assay type: functional, cell-based; conditions: THP-1, 48 h

## CCn1cc(-c2nc3ccc([N+](=O)[O-])cc3[nH]2)c(=O)c2cc(F)c(N3CCNC(C)C3)c(F)c21 (stereo unspecified)
U-937
  IC50: > 10 µM
HT-29
  GI50: 4.2 µM
  IC50: 7.5 µM
[1]
  GI50: 1.8 µM
  IC50: 5.5 µM
KB
  IC50: 2.3 µM
K562
  IC50: 4.7 µM
PC-3
  GI50: 7.9 µM
  IC50: 9.6 µM
MCF7
  GI50: 2.6 µM
  IC50: 4.9 µM
Bel-7402
  IC50: 1.1 µM
HeLa
  GI50: 1.4 µM
  IC50: 2.4 µM
HepG2
  GI50: 1.5 µM
  IC50: 4.2 µM
A549
  GI50: 0.6 µM
  IC50: 2.4 µM
AGS
  GI50: 2.6 µM
  IC50: 8.2 µM
[2]
  GI50: 1.6 µM
  IC50: 5.5 µM
A2780
  IC50: 2.3 µM
THP-1
  IC50: 7.8 µM

## CCn1cc(-c2nc3ccccc3o2)c(=O)c2cc(F)c(N3CCNCC3)nc21
KB
  IC50: 11.7 µM
Bel-7402
  IC50: 16.8 µM
A2780
  IC50: 15.3 µM

## CCn1cc(-c2nc3ccccc3s2)c(=O)c2cc(F)c(N3CCN(C)CC3)cc21
KB
  IC50: 19 µM
Bel-7402
  IC50: 24 µM
A2780
  IC50: 114 µM

## CCn1cc(-c2nc3ccccc3o2)c(=O)c2cc(F)c(N3CCNC(C)C3)c(F)c21 (stereo unspecified)
KB
  IC50: 18.9 µM
Bel-7402
  IC50: 5.7 µM
A2780
  IC50: 83.5 µM

## CCn1cc(-c2nc3ccc(Cl)cc3[nH]2)c(=O)c2cc(F)c(N3CCNCC3)nc21
KB
  IC50: 10.3 µM
Bel-7402
  IC50: 21.5 µM
A2780
  IC50: 6.3 µM

## CCn1cc(-c2nc3ccc(N)cc3[nH]2)c(=O)c2cc(F)c(N3CCNCC3)cc21
U-937
  IC50: > 10 µM
HT-29
  GI50: > 10 µM
  IC50: > 10 µM
[1]
  GI50: > 10 µM
  IC50: > 10 µM
KB
  IC50: 35.4 µM
K562
  IC50: > 10 µM
PC-3
  GI50: > 10 µM
  IC50: > 10 µM
MCF7
  GI50: > 10 µM
  IC50: > 10 µM
Bel-7402
  IC50: 92.1 µM
HeLa
  GI50: > 10 µM
  IC50: > 10 µM
HepG2
  GI50: > 10 µM
  IC50: > 10 µM
A549
  GI50: > 10 µM
  IC50: > 10 µM
AGS
  GI50: 7.8 µM
  IC50: 10 µM
[2]
  GI50: > 10 µM
  IC50: > 10 µM
A2780
  IC50: 51.5 µM
THP-1
  IC50: 10 µM

## CC[C@@]1(O)C(=O)OCc2c1cc1n(c2=O)Cc2cc3cc(O)ccc3nc2-1 [HYDROXYCAMPTOTHECIN]
KB
  IC50: 0.6 µM
Bel-7402
  IC50: 0.2 µM
A2780
  IC50: 0.7 µM

## CCn1cc(-c2nc3ccccc3s2)c(=O)c2cc(F)c(N3CCNCC3)cc21
KB
  IC50: 28.7 µM
Bel-7402
  IC50: 24.3 µM
A2780
  IC50: 11.3 µM

## CCn1cc(-c2nc3ccc([N+](=O)[O-])cc3o2)c(=O)c2cc(F)c(Cl)cc21
KB
  IC50: 0.5 µM
Bel-7402
  IC50: 1.8 µM

## CCn1cc(-c2nc3ccc([N+](=O)[O-])cc3o2)c(=O)c2cc(F)c(N3CCNCC3)nc21
U-937
  IC50: > 10 µM
HT-29
  GI50: > 10 µM
  IC50: > 10 µM
[1]
  GI50: > 10 µM
  IC50: > 10 µM
KB
  IC50: 1.8 µM
K562
  IC50: > 10 µM
PC-3
  GI50: 5.8 µM
  IC50: 9.8 µM
MCF7
  GI50: > 10 µM
  IC50: > 10 µM
Bel-7402
  IC50: 3 µM
HeLa
  GI50: > 10 µM
  IC50: > 10 µM
HepG2
  GI50: > 10 µM
  IC50: > 10 µM
A549
  GI50: 2.1 µM
  IC50: 7.3 µM
AGS
  GI50: 2.3 µM
  IC50: 4.4 µM
[2]
  GI50: > 10 µM
  IC50: > 10 µM
THP-1
  IC50: > 10 µM

## CCn1cc(-c2nc3ccccc3[nH]2)c(=O)c2cc(F)c(N3CCN(C)CC3)cc21
KB
  IC50: 36.7 µM

## CCn1cc(-c2nc3ccccc3o2)c(=O)c2cc(F)c(Cl)cc21
KB
  IC50: 10.2 µM
Bel-7402
  IC50: 28.9 µM
A2780
  IC50: 78.4 µM

## CCn1cc(-c2nc3ccc(Cl)cc3[nH]2)c(=O)c2cc(F)c(N3CCNCC3)cc21
U-937
  IC50: 4.2 µM
HT-29
  GI50: 1.8 µM
  IC50: 4.7 µM
[1]
  GI50: 0.9 µM
  IC50: 2.3 µM
KB
  IC50: 1.6 µM
K562
  IC50: 2.7 µM
PC-3
  GI50: 3.3 µM
  IC50: 4.8 µM
MCF7
  GI50: 4.2 µM
  IC50: 4.5 µM
Bel-7402
  IC50: 2.8 µM
HeLa
  GI50: 1.2 µM
  IC50: 4.2 µM
HepG2
  GI50: 1.8 µM
  IC50: 3.7 µM
A549
  GI50: 1 µM
  IC50: 0.5 µM
AGS
  GI50: 4.5 µM
  IC50: 1 µM
[2]
  GI50: 0.9 µM
  IC50: 2.3 µM
A2780
  IC50: 4.9 µM
THP-1
  IC50: 2.8 µM

## CCn1cc(-c2nc3ccc([N+](=O)[O-])cc3[nH]2)c(=O)c2cc(F)c(N3CCNCC3)cc21
KB
  IC50: 1.1 µM
Bel-7402
  IC50: 2.1 µM
A2780
  IC50: 1.6 µM

## CCn1cc(-c2nc3ccc([N+](=O)[O-])cc3[nH]2)c(=O)c2cc(F)c(N3CCNCC3)nc21
KB
  IC50: 22.4 µM
Bel-7402
  IC50: 10.8 µM
A2780
  IC50: 12.4 µM

## C[C@H]1COc2c(N3CCN(C)CC3)c(F)cc3c(=O)c(-c4nc5ccccc5s4)cn1c23
KB
  IC50: 60.2 µM
Bel-7402
  IC50: 92.2 µM
A2780
  IC50: 26.6 µM

## CCn1cc(-c2nc3ccc([N+](=O)[O-])cc3s2)c(=O)c2cc(F)c(N3CCNC(C)C3)c(F)c21 (stereo unspecified)
U-937
  IC50: > 10 µM
HT-29
  GI50: 1 µM
  IC50: 5 µM
[1]
  GI50: 2.3 µM
  IC50: 7.4 µM
KB
  IC50: 4.7 µM
K562
  IC50: > 10 µM
PC-3
  GI50: 2.7 µM
  IC50: 10 µM
MCF7
  GI50: > 10 µM
  IC50: > 10 µM
Bel-7402
  IC50: 4.1 µM
HeLa
  GI50: 1.7 µM
  IC50: 9.9 µM
HepG2
  GI50: 0.9 µM
  IC50: 3.6 µM
A549
  GI50: 1.5 µM
  IC50: 7 µM
AGS
  GI50: 3.3 µM
  IC50: 5.4 µM
[2]
  GI50: 0.6 µM
  IC50: 1.4 µM
A2780
  IC50: 3.3 µM
THP-1
  IC50: > 10 µM

## CCn1cc(-c2nc3ccccc3o2)c(=O)c2cc(F)c(N3CCN(C)CC3)cc21
KB
  IC50: 87.4 µM
Bel-7402
  IC50: 2 µM
A2780
  IC50: 0.7 µM

## CCn1cc(-c2nc3ccc([N+](=O)[O-])cc3s2)c(=O)c2cc(F)c(N3CCNCC3)nc21
KB
  IC50: 179 µM
Bel-7402
  IC50: 24.6 µM
A2780
  IC50: 200 µM

## CCn1cc(-c2nc3ccc([N+](=O)[O-])cc3s2)c(=O)c2cc(F)c(N3CCNCC3)cc21
KB
  IC50: 0.7 µM
Bel-7402
  IC50: 1.8 µM
A2780
  IC50: 0.7 µM

## CCn1cc(-c2nc3ccccc3s2)c(=O)c2cc(F)c(N3CCNC(C)C3)c(F)c21 (stereo unspecified)
KB
  IC50: 24.3 µM
Bel-7402
  IC50: 15 µM
A2780
  IC50: 9.8 µM

## CCn1cc(-c2nc3ccc([N+](=O)[O-])cc3[nH]2)c(=O)c2cc(F)c(N3CCN(C)CC3)cc21
KB
  IC50: 2.5 µM
Bel-7402
  IC50: 4.4 µM
A2780
  IC50: 4.7 µM

## CCn1cc(-c2nc3ccc([N+](=O)[O-])cc3o2)c(=O)c2cc(F)c(N3CCN(C)CC3)cc21
KB
  IC50: 40.3 µM
Bel-7402
  IC50: 50.2 µM
A2780
  IC50: 39.6 µM

## CCn1cc(-c2nc3ccccc3[nH]2)c(=O)c2cc(F)c(N3CCNC(C)C3)c(F)c21 (stereo unspecified)
KB
  IC50: 19.1 µM
Bel-7402
  IC50: 30.2 µM
A2780
  IC50: 11.6 µM

## CCn1cc(-c2nc3ccccc3s2)c(=O)c2cc(F)c(N3CCNCC3)nc21
KB
  IC50: 2.4 µM
Bel-7402
  IC50: 2.4 µM
A2780
  IC50: 2.7 µM
